From PubChem
Hits are enriched below; roughly 3.8% of the tested compounds scored in any of these assays.
hERG rescue: shields human hERG channel from block by proarrhythmic agents. activation (rescue from dofetilide block), less the hit threshold, % at 10 µM. 310,000 compounds, 0.51% hits. CHO-hERG, FluxOR thallium flux, dofetilide IC70 present. Q12809. AID 1511;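 active means activation above the mean of controls blocked by dofetilide plus 5 SD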;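 further: thallium influx through hERG after potassium depolarization seen as dye fluorescence rise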
KCNK3 inh: human KCNK3 channel inhibition, primary screen | O14649 | CHO-KCNK3 thallium flux, FluxOR fluorescence; hits give low values | B-score at 10 µM | 340,000 compounds, 0.84% hits | AID 602410;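 active means B-score under library mean minus 4 SD, starting fluorescence ratio at most library mean plus 5 SD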;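 further: more negative B-score means stronger inhibition of thallium flux through KCNK3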
Target sequence (O14649 whole entry, looked up): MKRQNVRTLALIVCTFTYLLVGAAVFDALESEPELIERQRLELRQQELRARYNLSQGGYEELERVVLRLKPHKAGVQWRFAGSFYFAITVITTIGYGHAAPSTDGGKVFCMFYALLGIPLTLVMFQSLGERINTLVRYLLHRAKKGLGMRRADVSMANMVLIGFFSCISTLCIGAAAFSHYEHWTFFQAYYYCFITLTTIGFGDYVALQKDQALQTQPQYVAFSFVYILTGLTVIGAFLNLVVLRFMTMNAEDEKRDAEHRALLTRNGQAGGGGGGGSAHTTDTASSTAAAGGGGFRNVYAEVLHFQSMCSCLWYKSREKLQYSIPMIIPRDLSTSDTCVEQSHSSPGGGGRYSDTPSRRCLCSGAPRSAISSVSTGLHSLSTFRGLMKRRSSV
KCNQ1 act: human KCNQ1 channel potentiation or activation. 310,000 compounds, 0.35% hits. CHO-K1 KCNQ1, thallium flux FluxOR fluorescence; hits give high values. B-score at 10 µM. P51787;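 active means fluorescence ratio B-score, a plate-corrected score, at least three library SD, with initial intensity B-score within 5 SD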
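Schedule – 37 °C overnight plating, 90-min dark dye load, 20-min compound pretreatment · System – stable KCNQ1 CHO-K1 line · Probe or stimulus – thallium- and potassium-containing depolarizing buffer · Measured by – kinetic FluxOR fluorescence, 10 s baseline plus 110 s post-stimulus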
Kir21 inh: blocks the mouse Kir2.1 inward-rectifier potassium channel; HEK293-Kir2.1, FluxOR thallium flux fluorescence; hits give low values; B-score at 10 µM; P35561; 310,000 compounds, 0.85% hits;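 active means fluorescence ratio B-score at or below minus 3 SD of library scores, with starting-brightness B-score within 2 SD, cut at about -4.2 in these data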;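 further: channel flux triggered by added potassium and thallium sulfate stimulus; B-score of peak minus minimum fluorescence over baseline after thallium stimulus; more negative B-score means stronger Kir2.1 block with less thallium influx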
KCNQ1 block: inhibitors of human KCNQ1 potassium channel | CHO-K1 KCNQ1, FluxOR thallium flux fluorescence; hits give high values | P51787 | B-score at 10 µM | 310,000 compounds, 1.3% hits;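 active means compounds whose thallium flux B-score, printed positive for inhibition, exceeds three library SD while starting fluorescence stays within three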;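 further: channel opened by potassium depolarization with thallium stimulus after 20 min compound exposure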
KCNK9 block: blocks the human KCNK9 two-pore domain potassium channel | Q9NPC2 | HEK293 KCNK9, FluxOR thallium flux fluorescence; hits give low values | B-score at 10 µM | 310,000 compounds, 1.2% hits;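 active means ratio B-score over 3 SD below the library mean, with starting fluorescence within 5 SD of its mean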;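 further: negative B-score means less thallium flux so channel inhibition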
Target sequence (Q9NPC2 whole entry, looked up, the tested form may be a part): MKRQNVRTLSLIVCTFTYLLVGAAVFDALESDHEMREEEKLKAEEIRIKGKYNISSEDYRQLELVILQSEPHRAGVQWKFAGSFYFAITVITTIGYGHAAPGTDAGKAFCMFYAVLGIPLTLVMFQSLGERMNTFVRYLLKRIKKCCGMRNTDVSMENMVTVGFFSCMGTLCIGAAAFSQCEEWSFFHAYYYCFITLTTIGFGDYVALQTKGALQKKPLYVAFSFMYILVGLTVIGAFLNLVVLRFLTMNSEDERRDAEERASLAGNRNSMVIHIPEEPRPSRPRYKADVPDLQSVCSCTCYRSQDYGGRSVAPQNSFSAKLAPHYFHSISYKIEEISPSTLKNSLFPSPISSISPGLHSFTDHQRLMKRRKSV
KCNQ1 block val: human KCNQ1 channel inhibition, validation assay. shares compounds with KCNQ1 block. KCNQ1 cell line, FluxOR thallium flux fluorescence. inhibition, % at 10 µM. 1,600 compounds, 93% hits. AID 588353;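 active means primary screen active, with duplicate mean exceeding buffer control mean plus 3 SD of buffer wells, cut at about 28% in these data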;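 further: 0% = buffer control ratio and 100% = XE991 inhibitor control ratio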
CHO KCNQ1 ctr: counter-screen for KCNQ1 inhibitors: effect in parental CHO cells; AID 588366; fluorescence ratio (Tl flux) at 10 µM; parental CHO-K1, FluxOR thallium flux fluorescence ratio; hits give low values; zero means no signal rise above baseline; 1,600 compounds, 21% hits; shares compounds with KCNQ1 block;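 active means mean of duplicate thallium-flux fluorescence ratios in parental host cells more than 5 SD below the buffer control mean, cut at about 0.38 in these data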;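 further: ratio is peak minus minimum fluorescence divided by baseline fluorescence; actives read low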
KCNQ1 APC inh: blocks human KCNQ1 current in automated patch clamp | shares compounds with KCNQ1 block | KCNQ1-CHO cells | calls only at 10 µM | 490 compounds, 20% hits | AID 624120;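 active means KCNQ1 current drop exceeding 3 SD of negative control wells, seen in both duplicate runs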;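 further: steady state current during a 2 s step from -80 to +40 mV; negative values mean current inhibition and positive values mean potentiation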
KCNQ2 spec: selectivity of KCNQ1 inhibitors: inhibition of rat KCNQ2 channel. inhibition, % at 10 µM. KCNQ2 cells, FluxOR thallium flux fluorescence. 1,600 compounds, 71% hits. shares compounds with KCNQ1 block. AID 651746;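 active means mean percent inhibition of the KCNQ2 thallium signal more than 5 SD above the buffer-only control wells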;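 further: KCNQ2 expressed in CHO cells; 0% = buffer control wells and 100% = XE-991 inhibitor control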
KCNQ1-KCNE1 inh: selectivity of KCNQ1 inhibitors: inhibition of human KCNQ1/KCNE1 channel; shares compounds with KCNQ1 block; KCNQ1/KCNE1 cells, FluxOR thallium flux fluorescence; inhibition, % at 10 µM; 1,600 compounds, 77% hits; AID 652147;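 active means mean percent inhibition of duplicate wells above the buffer-only control mean plus 3 SD of those controls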;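 further: 0% = buffer only wells and 100% = XE-991 inhibitor control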
Numbers without * were called inactive.

How did CCOC(=O)C1=C(N)Oc2ccc3ccccc3c2C1c1cccc(O)c1 (configuration not stated) do in these assays?
hERG rescue: -8; KCNK3 inh: inactive; KCNQ1 act: inactive; Kir21 inh: -0.95; KCNQ1 block: 6*; KCNK9 block: inactive; KCNQ1 block val: 116*; CHO KCNQ1 ctr: 0.39; KCNQ1 APC inh: inactive; KCNQ2 spec: 122%*; KCNQ1-KCNE1 inh: 123%*

What do the screens show for `Cc1ccc(NC(=S)NCC2CCN(C(C)c3ccccc3)C2)cc1` (configuration not stated)?
hERG rescue: -10; KCNK3 inh: inactive; KCNQ1 act: inactive; Kir21 inh: -0.39; KCNQ1 block: inactive; KCNK9 block: inactive

How did Fc1cccc(Cl)c1CNc1ccc(N2CCCC2)cc1 do in these assays?
hERG rescue: -18; KCNK3 inh: inactive; KCNQ1 act: inactive; Kir21 inh: 0.58; KCNQ1 block: 6*; KCNK9 block: inactive; KCNQ1 block val: 0; CHO KCNQ1 ctr: 0.44; KCNQ2 spec: 72%*; KCNQ1-KCNE1 inh: 40%*

How did COc1cc(C)c(C)cc1S(=O)(=O)N1CCN(Cc2ccccc2)CC1 do in these assays?
hERG rescue: -7; KCNK3 inh: inactive; KCNQ1 act: inactive; Kir21 inh: -0.18; KCNQ1 block: inactive; KCNK9 block: inactive

How did Cc1ccccc1OCCCCc1c(C)n[nH]c1C do in these assays?
hERG rescue: -12; KCNK3 inh: inactive; KCNQ1 act: inactive; Kir21 inh: -1.9; KCNQ1 block: 7*; KCNK9 block: inactive; KCNQ1 block val: 109*; CHO KCNQ1 ctr: 0.44; KCNQ1 APC inh: inactive; KCNQ2 spec: 97%*; KCNQ1-KCNE1 inh: 80%*

How did CCS(=O)(=O)c1nc(S(=O)(=O)c2ccc(C)cc2)c(NCCCn2ccnc2)s1 do in these assays?
hERG rescue: -10; KCNK3 inh: inactive; KCNQ1 act: inactive; Kir21 inh: -0.73; KCNQ1 block: inactive; KCNK9 block: inactive

How did Cc1ccc(C(=O)Nc2ccccc2C(=O)O)cc1S(=O)(=O)NCc1ccccc1 do in these assays?
hERG rescue: -7; KCNK3 inh: inactive; KCNQ1 act: inactive; Kir21 inh: 0.26; KCNQ1 block: inactive; KCNK9 block: inactive

Results for O=C(Nc1cc(Cl)ccc1N1CCOCC1)c1ccc2c(c1)OCCO2 ?
hERG rescue: -6; KCNK3 inh: inactive; KCNQ1 act: inactive; Kir21 inh: -0.17; KCNQ1 block: 12*; KCNK9 block: inactive; KCNQ1 block val: 68*; CHO KCNQ1 ctr: 0.46; KCNQ2 spec: 83%*; KCNQ1-KCNE1 inh: 52%*

What do the screens show for `Cc1nn2c(NCc3ccccn3)c3c(nc2c1-c1ccccc1)CCC3`?
hERG rescue: -19; KCNK3 inh: inactive; KCNQ1 act: inactive; Kir21 inh: -0.09; KCNQ1 block: inactive; KCNK9 block: inactive

How did CC(C)c1ccc(NC(=S)NCc2ccc3c(c2)OCO3)cc1 do in these assays?
hERG rescue: -15; KCNK3 inh: inactive; KCNQ1 act: inactive; Kir21 inh: 1.8; KCNQ1 block: 8*; KCNK9 block: inactive; KCNQ1 block val: 82*; CHO KCNQ1 ctr: 0.51; KCNQ2 spec: inactive; KCNQ1-KCNE1 inh: 61%*

Results for CN(C)CCN(C(=O)c1ccc2c(c1)CCCC2)c1nc2cc3c(cc2s1)OCCO3 ?
hERG rescue: -12; KCNK3 inh: inactive; KCNQ1 act: inactive; Kir21 inh: 0.48; KCNQ1 block: 11*; KCNK9 block: inactive; KCNQ1 block val: 106*; CHO KCNQ1 ctr: 0.35*; KCNQ2 spec: 125%*; KCNQ1-KCNE1 inh: 121%*

What do the screens show for `COCC(=O)N1CCC(Oc2ccc(C(=O)N(C)C3CCCCC3)cc2)CC1`?
hERG rescue: -3; KCNK3 inh: inactive; KCNQ1 act: inactive; Kir21 inh: 0.07; KCNQ1 block: inactive; KCNK9 block: inactive

Results for Oc1ccc2ccccc2c1/C=N/Nc1ccccc1 ?
hERG rescue: -5; KCNK3 inh: inactive; KCNQ1 act: inactive; Kir21 inh: 1.2; KCNQ1 block: inactive; KCNK9 block: inactive

Results for COc1ccc(-n2c(Cc3cccn3C)nnc2SCC(=O)Nc2cccc(NC(C)=O)c2)cc1 ?
hERG rescue: -12; KCNK3 inh: inactive; KCNQ1 act: inactive; Kir21 inh: 0.92; KCNQ1 block: inactive; KCNK9 block: inactive

Results for O=C(Nc1nc(-c2ccccc2)cs1)c1ccccc1NS(=O)(=O)c1ccc(F)cc1 ?
hERG rescue: -29; KCNK3 inh: inactive; KCNQ1 act: inactive; Kir21 inh: -0.8; KCNQ1 block: 10*; KCNK9 block: inactive; KCNQ1 block val: 105*; CHO KCNQ1 ctr: 0.33*; KCNQ2 spec: inactive; KCNQ1-KCNE1 inh: 151%*

What do the screens show for `CCC(C)(C)c1ccc(OCCCC[n+]2ccccc2)c(C(C)(C)CC)c1`?
hERG rescue: -23; KCNK3 inh: inactive; KCNQ1 act: inactive; Kir21 inh: -3.6; KCNQ1 block: inactive; KCNK9 block: inactive

What do the screens show for `CCOc1cc(/C=C2\SC(=Nc3ccccc3)N(c3ccccc3)C2=O)ccc1OCC(=O)O`?
hERG rescue: -17; KCNK3 inh: inactive; KCNQ1 act: inactive; Kir21 inh: 1.9; KCNQ1 block: inactive; KCNK9 block: inactive

Results for CCCN1C(=O)/C(=C/c2ccco2)SC1=Nc1ccc(OC)cc1 ?
hERG rescue: -5; KCNK3 inh: inactive; KCNQ1 act: inactive; Kir21 inh: -2; KCNQ1 block: inactive; KCNK9 block: inactive

What do the screens show for `C=CCNc1nc2ccccc2nc1NS(=O)(=O)c1ccc(Br)cc1`?
hERG rescue: -3; KCNK3 inh: inactive; KCNQ1 act: inactive; Kir21 inh: 0.73; KCNQ1 block: 7*; KCNK9 block: inactive; KCNQ1 block val: 70*; CHO KCNQ1 ctr: 0.51; KCNQ2 spec: 59%*; KCNQ1-KCNE1 inh: inactive

Results for CCOC(=O)C1=C(C)N=c2s/c(=C\c3ccc(OCC(=O)O)c(OC)c3)c(=O)n2C1c1ccc(OC)cc1 (configuration not stated) ?
hERG rescue: -1; KCNK3 inh: inactive; KCNQ1 act: inactive; Kir21 inh: 1.9; KCNQ1 block: inactive; KCNK9 block: inactive

How did CN1/C(=C/C=C(C#N)C#N)C(C)(C)c2ccccc21 do in these assays?
hERG rescue: -44; KCNK3 inh: inactive; KCNQ1 act: inactive; Kir21 inh: -0.03; KCNQ1 block: 25*; KCNK9 block: inactive; KCNQ1 block val: active; CHO KCNQ1 ctr: 0.12*; KCNQ2 spec: inactive; KCNQ1-KCNE1 inh: inactive

Results for COCCNc1nnc(SCC(=O)NC2CCCCC2)s1 ?
KCNK3 inh: inactive
